Measurements published in ChEMBL document CHEMBL1131099, “Biologically active oligodeoxyribonucleotides. 5. 5'-End-substituted d(TGGGAG) possesses anti-human immunodeficiency virus type 1 activity by forming a G-quadruplex structure” (J Med Chem, 1998).

Assays:
MT4 [1] = assay: In vitro inhibitory activity for cytopathicities induced by HIV-1III B against MT-4 cells.; type: functional, cell-based; conditions: Homo sapiens
Procedure, shortened: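 Exponentially growing MT-4 cells were pelleted (140g, 5 min), infected in a small volume of RPMI-1640 with 100 TCID50 HIV-1 IIIB for 1 h, washed, and plated at 2.5 × 10⁴ cells/well with serial oligonucleotide dilutions. Viability was read by MTT at day 6. IC50 was taken from dose-response curves, as the mean of duplicate or quadruplicate ± SD.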

MT4 [2] = assay: Cytotoxicity was measured against MT-4 cells using MTT assay.; type: functional; conditions: Homo sapiens

| Compound | IC50 (MT4 [1]) [µM] | CC50 (MT4 [2]) [µM] |
| --- | --- | --- |
| Cc1cn([C@H]2C[C@H](OP(=O)(O)OC[C@H]3O[C@@H](n4cnc5c(O)nc(N)nc54)C[C@@H]3OP(=O)(O)OC[C@H]3O[C@@H](n4cnc5c(O)nc(N)nc54)C[C@@H]3OP(=O)(O)OC[C@H]3O[C@@H](n4cnc5c(O)nc(N)nc54)C[C@@H]3O)[C@@H](COCc3ccc(OCc4ccccc4)c(OCc4ccccc4)c3)O2)c(=O)[nH]c1=O | 4.6 | > 40 |
| Cc1cn([C@H]2C[C@H](OP(=O)(O)OC[C@H]3O[C@@H](n4cnc5c(=O)[nH]c(N)nc54)C[C@@H]3OP(=O)(O)OC[C@H]3O[C@@H](n4cnc5c(=O)[nH]c(N)nc54)C[C@@H]3OP(=O)(O)OC[C@H]3O[C@@H](n4cnc5c(=O)[nH]c(N)nc54)C[C@@H]3OP(=O)(O)OC[C@H]3O[C@@H](n4cnc5c(N)ncnc54)C[C@@H]3OP(=O)(O)OC[C@H]3O[C@@H](n4cnc5c(=O)[nH]c(N)nc54)C[C@@H]3O)[C@@H](COCc3cc(OCc4ccccc4)cc(OCc4ccccc4)c3)O2)c(=O)[nH]c1=O | 0.49 | > 40 |
| Cc1cn([C@H]2C[C@H](OP(=O)(O)OC[C@H]3O[C@@H](n4cnc5c(=O)[nH]c(N)nc54)C[C@@H]3OP(=O)(O)OC[C@H]3O[C@@H](n4cnc5c(=O)[nH]c(N)nc54)C[C@@H]3OP(=O)(O)OC[C@H]3O[C@@H](n4cnc5c(=O)[nH]c(N)nc54)C[C@@H]3OP(=O)(O)OC[C@H]3O[C@@H](n4cnc5c(N)ncnc54)C[C@@H]3OP(=O)(O)OC[C@H]3O[C@@H](n4cnc5c(=O)[nH]c(N)nc54)C[C@@H]3O)[C@@H](COCc3ccc(-c4ccccc4)cc3)O2)c(=O)[nH]c1=O | 2.8 | > 40 |
| Cc1cn([C@H]2C[C@H](OP(=O)(O)OC[C@H]3O[C@@H](n4cnc5c(=O)[nH]c(N)nc54)C[C@@H]3OP(=O)(O)OC[C@H]3O[C@@H](n4cnc5c(=O)[nH]c(N)nc54)C[C@@H]3OP(=O)(O)OC[C@H]3O[C@@H](n4cnc5c(=O)[nH]c(N)nc54)C[C@@H]3OP(=O)(O)OC[C@H]3O[C@@H](n4cnc5c(N)ncnc54)C[C@@H]3OP(=O)(O)OC[C@H]3O[C@@H](n4cnc5c(=O)[nH]c(N)nc54)C[C@@H]3O[Si](c3ccccc3)(c3ccccc3)C(C)(C)C)[C@@H](CO)O2)c(=O)[nH]c1=O | > 40 | 7.7 |
| Cc1cn([C@H]2C[C@H](OP(=O)(O)OC[C@H]3O[C@@H](n4cnc5c(O)nc(N)nc54)C[C@@H]3OP(=O)(O)OC[C@H]3O[C@@H](n4cnc5c(O)nc(N)nc54)C[C@@H]3OP(=O)(O)OC[C@H]3O[C@@H](n4cnc5c(O)nc(N)nc54)C[C@@H]3OP(=O)(O)OC[C@H]3O[C@@H](n4cnc5c(N)ncnc54)C[C@@H]3O)[C@@H](COCc3ccc(OCc4ccccc4)c(OCc4ccccc4)c3)O2)c(=O)[nH]c1=O | 1.9 | > 40 |
| COc1ccc(C(OC[C@H]2O[C@@H](n3cc(C)c(=O)[nH]c3=O)C[C@@H]2OP(=O)(O)OC[C@H]2O[C@@H](n3cnc4c(=O)[nH]c(N)nc43)C[C@@H]2OP(=O)(O)OC[C@H]2O[C@@H](n3cnc4c(=O)[nH]c(N)nc43)C[C@@H]2OP(=O)(O)OC[C@H]2O[C@@H](n3cnc4c(=O)[nH]c(N)nc43)C[C@@H]2OP(=O)(O)OC[C@H]2O[C@@H](n3cnc4c(N)ncnc43)C[C@@H]2OP(=O)(O)OC[C@H]2O[C@@H](n3cnc4c(=O)[nH]c(N)nc43)C[C@@H]2O)(c2ccccc2)c2ccc(OC)cc2)cc1 | 1 | 38 |
| Cc1cn([C@H]2C[C@H](OP(=O)(O)OC[C@H]3O[C@@H](n4cnc5c(=O)[nH]c(N)nc54)C[C@@H]3OP(=O)(O)OC[C@H]3O[C@@H](n4cc(C)c(=O)[nH]c4=O)C[C@@H]3OP(=O)(O)OC[C@H]3O[C@@H](n4cnc5c(=O)[nH]c(N)nc54)C[C@@H]3OP(=O)(O)OC[C@H]3O[C@@H](n4cnc5c(N)ncnc54)C[C@@H]3OP(=O)(O)OC[C@H]3O[C@@H](n4cnc5c(=O)[nH]c(N)nc54)C[C@@H]3O)[C@@H](COCc3ccc(OCc4ccccc4)c(OCc4ccccc4)c3)O2)c(=O)[nH]c1=O | > 24 | > 24 |
| Cc1cn([C@H]2C[C@H](OP(=O)(O)OC[C@H]3O[C@@H](n4cnc5c(=O)[nH]c(N)nc54)C[C@@H]3OP(=O)(O)OC[C@H]3O[C@@H](n4cnc5c(=O)[nH]c(N)nc54)C[C@@H]3OP(=O)(O)OC[C@H]3O[C@@H](n4cnc5c(=O)[nH]c(N)nc54)C[C@@H]3OP(=O)(O)OC[C@H]3O[C@@H](n4cnc5c(N)ncnc54)C[C@@H]3OP(=O)(O)OC[C@H]3O[C@@H](n4cnc5c(=O)[nH]c(N)nc54)C[C@@H]3O)[C@@H](COCc3ccc(OCc4ccccc4)c(OCc4ccccc4)c3)O2)c(=O)[nH]c1=O | 0.37 | > 40 |
| Cc1cn([C@H]2C[C@H](OP(=O)(O)OC[C@H]3O[C@@H](n4cnc5c(=O)[nH]c(N)nc54)C[C@@H]3OP(=O)(O)OC[C@H]3O[C@@H](n4cnc5c(=O)[nH]c(N)nc54)C[C@@H]3OP(=O)(O)OC[C@H]3O[C@@H](n4cnc5c(=O)[nH]c(N)nc54)C[C@@H]3OP(=O)(O)OC[C@H]3O[C@@H](n4cnc5c(N)ncnc54)C[C@@H]3OP(=O)(O)OC[C@H]3O[C@@H](n4cnc5c(=O)[nH]c(N)nc54)C[C@@H]3O)[C@@H](CO[Si](c3ccccc3)(c3ccccc3)C(C)(C)C)O2)c(=O)[nH]c1=O | 0.88 | > 40 |
| Cc1cn([C@H]2C[C@H](OP(=O)(O)OC[C@H]3O[C@@H](n4cc(C)c(=O)[nH]c4=O)C[C@@H]3OP(=O)(O)OC[C@H]3O[C@@H](n4cc(C)c(=O)[nH]c4=O)C[C@@H]3OP(=O)(O)OC[C@H]3O[C@@H](n4cc(C)c(=O)[nH]c4=O)C[C@@H]3OP(=O)(O)OC[C@H]3O[C@@H](n4cc(C)c(=O)[nH]c4=O)C[C@@H]3OP(=O)(O)OC[C@H]3O[C@@H](n4cc(C)c(=O)[nH]c4=O)C[C@@H]3O)[C@@H](COCc3ccc(OCc4ccccc4)c(OCc4ccccc4)c3)O2)c(=O)[nH]c1=O | > 24 | > 24 |
